Where two headings read alike, the source gives them in different places.
How the values were obtained:
NTR1 mRNA [1] = conditions: breast cancer cells; cited from earlier work
COX-2 mRNA = test: Northern blot of NT-induced COX-2 expression; assay type: cell-based, human; conditions: HT29 cells; NaBT 2.5 mM pretreatment 6 h, then 100 nM NT
NTR1 protein = test: Western blot of NTR1 protein expression; assay type: cell-based, human; conditions: SW480 and HT29 cells; 2.5 mM, 18 h
Procedure, shortened: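 Cells were treated with 2.5 mM test compound or PBS vehicle for 18 h, then lysed in cell lysis buffer. Equal protein was run on bis-Tris gels and transferred to PVDF. Blots were incubated overnight in TBST with anti-human NTR1 antibody, then HRP secondary for 1 h, and detected by ECL. Blots were stripped and reprobed for β-actin; NTR1 bands were quantified densitometrically relative to β-actin.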

PTEN mRNA = test: Northern blot reprobed for PTEN expression; assay type: cell-based, human; conditions: HT29 cells; blot stripped and reprobed
phospho-ERK1/2 = test: Western blot of phospho-ERK1/2; assay type: cell-based, human; conditions: SW480 and HCT116 cells; 18 h; NaBT 2.5 mM, apicidin 1 µM, Emodin 20 µM
Procedure, shortened: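 HCT116 and SW480 cells were exposed 18 h to test compounds or DMSO vehicle. Whole-cell protein was extracted, run on bis-Tris gels and transferred to PVDF. Blots were probed overnight in TBST with phospho-ERK1/2 and total ERK1/2 antibodies, then HRP secondary for 1 h, and detected by ECL. pERK1/2 signal was quantified densitometrically relative to total ERK1/2.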

[2] = test system: gastrin-releasing peptide receptor mRNA; test: RNase protection assay, gastrin-releasing peptide receptor mRNA; assay type: cell-based, human; conditions: NaBT treatment; data not shown
c-myc mRNA = test: Northern blot of c-myc expression; assay type: cell-based, human
Procedure, shortened: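 HCT116 cells in McCoy's 5A with 10% FBS were serum-starved 24 h, pretreated with 2.5 mM test compound for 6 h, then given 100 nM NT or PBS vehicle for a further 0.5, 1 and 2 h. Total RNA (35 µg) was run on 1.2% agarose/formaldehyde gels and blotted to nylon. Blots were hybridised 8–12 h at 65°C with a 32P-UTP cRNA c-myc probe, read by autoradiography and reprobed for GAPDH.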

IL-8 mRNA = test: RNase protection assay of IL-8 expression; assay type: cell-based, human; conditions: HCT116 cells; NaBT alone
[3] = test system: cholecystokinin-B receptor mRNA; test: RNase protection assay, CCK; assay type: cell-based, human; conditions: HT29 and SW480 cells; 2.5 mM NaBT, 20 h
NTR1 promoter = test: NTR1 promoter-luciferase reporter assay; assay type: cell-based, human
CCK-A receptor mRNA = test: RNase protection assay, CCK-A receptor mRNA; assay type: cell-based, human; conditions: NaBT treatment; data not shown
NTR1 mRNA [4] = test: Northern blot of NTR1 mRNA expression in CRC cell lines; assay type: cell-based, human
ERK = conditions: human hepatocellular carcinoma cells; cited from earlier work
[5] = HT29 cells, treatment for 4h, confirmed using SW620 cells
[6] = all NTR1-positive cell lines tested: HT29, HCT116, SW480, SW620, KM20, HDACi

[Cl-].[Li+] [LiCl]
NTR1 mRNA (NTR1 mRNA [1]): increased

CCCC(=O)[O-].[Na+] [NaBT, Sodium butyrate]
NT-induced COX-2 expression (COX-2 mRNA): blocked
NTR1 protein expression (NTR1 protein): decreased NTR1 protein expression
PTEN expression (PTEN mRNA): increased PTEN expression
phospho-ERK1/2 levels (phospho-ERK1/2): significantly decreased phospho-ERK1/2 levels
gastrin-releasing peptide receptor mRNA expression [2]: did not affect mRNA expression
basal c-myc expression (c-myc mRNA; HCT116 cells): decreased basal c-myc expression
NT-stimulated c-myc induction (c-myc mRNA; NaBT 2.5 mM pretreatment 6 h, then 100 nM NT): prevented NT-stimulated c-myc induction
IL-8 expression (IL-8 mRNA): slightly increased IL-8 expression
cholecystokinin-B receptor mRNA expression [3]: did not affect mRNA expression
NTR1 promoter activity (NTR1 promoter; SW480 and HCT116 cells, 2.5 mM NaBT, 20 h): dramatically decreased NTR1 promoter activity
CCK-A receptor mRNA expression (CCK-A receptor mRNA): did not affect mRNA expression
NTR1 expression (mRNA) (NTR1 mRNA [4]; SW480, HCT116 (Fig.1B), SW620, KM20 (data not shown), NaBT): inhibited NTR1 expression

COc1cccc(-c2cc(=O)c3ccccc3o2)c1N [PD98059]
NTR1 mRNA expression (NTR1 mRNA [4]; HCT116 and SW480 cells (also SW620, KM20 data not shown), 16 h, Uo126 0.5-5 µM, PD98059 20 µM, SB-203580 10 µM): identical to those using Uo126

C[S+]([O-])c1ccc(-c2nc(-c3ccncc3)c(-c3ccc(F)cc3)[nH]2)cc1 (centres unmarked) [SB-203580]
NTR1 mRNA expression (NTR1 mRNA [4]): did not affect NTR1 expression

Cn1cc(C2=C(c3ccc(Cl)cc3Cl)C(=O)NC2=O)c2ccccc21 [SB-216763]
NTR1 mRNA expression (NTR1 mRNA [4]; HT29 and SW480 cells, GSK-3β inhibitor over a time course): significantly upregulated NTR1 mRNA expression
NTR1 mRNA suppression resulting from NaBT treatment (NTR1 mRNA [4]; HT29 cells, pre-treated 30 min, then combination with NaBT for 6 h): partially attenuated

CC(/C=C/C(=O)NO)=C\[C@@H](C)C(=O)c1ccc(N(C)C)cc1 [TSA, Trichostatin A]
NTR1 mRNA expression (NTR1 mRNA [4]; [5]): significantly decreased NTR1 mRNA expression
NTR1 mRNA expression (NTR1 mRNA [4]; [6]): suppressed NTR1

N#CC(=C(/N)Sc1ccccc1N)/C(C#N)=C(/N)Sc1ccccc1N [Uo126]
decrease in NTR1 promoter activity (NTR1 promoter; SW480 cells, 5 µM, 16 h): approximately 70%
NTR1 mRNA expression (NTR1 mRNA [4]): suppressed NTR1 mRNA expression in a time- and dose-dependent fashion

CCC(=O)CCCCC[C@@H]1NC(=O)[C@H]2CCCCN2C(=O)[C@H]([C@@H](C)CC)NC(=O)[C@H](Cc2cn(OC)c3ccccc23)NC1=O [apicidin]
phospho-ERK1/2 levels (phospho-ERK1/2): significantly decreased phospho-ERK1/2 levels
NTR1 mRNA expression (NTR1 mRNA [4]; [5]): significantly decreased NTR1 mRNA expression
NTR1 mRNA expression (NTR1 mRNA [4]; [6]): suppressed NTR1

Cc1cc(O)c2c(c1)C(=O)c1cc(O)cc(O)c1C2=O [emodin]
phospho-ERK1/2 levels (phospho-ERK1/2): did not affect ERK1/2 levels

Nc1ccccc1NC(=O)c1ccc(CNC(=O)OCc2cccnc2)cc1 [entinostat]
NTR1 mRNA expression (NTR1 mRNA [4]; [6]): suppressed NTR1

CCCC(CCC)C(=O)O [valproic acid]
activation of ERK (ERK): decreased activation of ERK
NTR1 mRNA expression (NTR1 mRNA [4]; [6]): suppressed NTR1

Neurotensin [NT]
c-myc expression (c-myc mRNA; 100 nM NT, 0.5 h, 1 h and 2 h, serum-starved cells): increased c-myc expression in time-dependent fashion
